The values below come from ChEMBL document CHEMBL2440044, “Synthesis and anti-tumor activity of carbohydrate analogues of the tetrahydrofuran containing acetogenins” (Bioorg Med Chem, 2013).

Common to all, as to assay type: functional, cell-based
For one experiment, the system named is MDA-MB-231. Nature of the experiment: Cytotoxicity against human MDA-MB-231 cells after 48 hrs by Cell titer Glo assay. To be noted: MDA-MB-231, 48 h. The gist of the method: (§1)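 Cells grown in medium with 10% FBS and penicillin-streptomycin: DMEM for HeLa, MDA-MB231 and PC-3, RPMI for Jurkat. Compounds were taken from 20 mM DMSO stocks and serially diluted in medium at 37 °C. Cells were exposed for 48 h. Viability was read as ATP luminescence and normalized to untreated control (% viability). IC50 came from dose-response curve fits; each was run three times and given as mean ± SD.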

For the next experiment, the system named is Jurkat. Nature of the experiment: Cytotoxicity against human Jurkat cells after 48 hrs by Cell titer Glo assay. The gist of the method:
as §1
A general note: Cellular ATP, detected with luciferase, serves as a proxy for viable cell number.

A further experiment deals with HeLa. Nature of the experiment: Cytotoxicity against human HeLa cells after 48 hrs by Cell titer Glo assay. The gist of the method: as §1
A further experiment has as its system PC-3. Nature of the experiment: Cytotoxicity against human PC3 cells after 48 hrs by Cell titer Glo assay. The conditions noted are these: PC-3, 48 h. The gist of the method: as §1

By IC50 is commonly meant the point on the concentration scale where inhibition reaches its midpoint.

On to `CCCCCCCCCCCO[C@H]1[C@@H](O)[C@@H](CO)O[C@@H](OCCCCCCCCCCCC[C@@H](O)CC2=C[C@H](C)OC2=O)[C@@H]1O`, for which the IC50 amounted to 73.5 µM in the experiment with MDA-MB-231, 78.2 µM with Jurkat and 50.3 µM in the experiment on HeLa.
For `CCCCCCCCCCCOC[C@H]1O[C@H](OCCCCCCCCCCCC[C@@H](O)CC2=C[C@H](C)OC2=O)C[C@@H](O)[C@@H]1O`, the IC50 in the experiment on MDA-MB-231 was 16.8 µM; with Jurkat it was 13.3 µM; with HeLa it was 16.3 µM; with PC-3, 44 µM.
`CCCCCCCCCCCOC[C@@H]1CC[C@H](O)[C@@H](OCCCCCCCCCCCC[C@@H](O)CC2=C[C@H](C)OC2=O)O1`: the IC50 in the experiment with MDA-MB-231 was found to be 21.8 µM; with Jurkat it was 10.7 µM; with HeLa, 13.9 µM; with PC-3, 28.7 µM.
Regarding `CCCCCCCCCCCOC[C@@H]1C[C@H](O)[C@H](O)[C@@H](OCCCCCCCCCCCC[C@@H](O)CC2=C[C@H](C)OC2=O)O1`, the IC50 is 36.7 µM in the experiment on MDA-MB-231, 19.7 µM with Jurkat, 23.3 µM in the experiment on HeLa and 52.8 µM in the experiment on PC-3.
Consider `CCCCCCCCCCCOC[C@H]1O[C@H](OCCCCCCCCCCCC[C@@H](O)CC2=C[C@H](C)OC2=O)[C@@H](O)[C@@H](O)[C@@H]1O`, for which the IC50 with MDA-MB-231 was found to be 21.2 µM; in the experiment on Jurkat, 10.1 µM; in the experiment on HeLa, 15.2 µM; in the experiment with PC-3, 32.6 µM.
In the case of `CCCCCCCCCCCC[C@@H](O)[C@H]1CC[C@H]([C@H](O)CCCCC[C@@H](O)CCCCCCC2=C[C@H](C)OC2=O)O1`, the IC50 in the experiment on MDA-MB-231 worked out at 34.2 µM; in the experiment on Jurkat, 17.8 µM; with HeLa it was 21 µM; in the experiment with PC-3, 43.1 µM.
